Test results: the RNAGym collection of RNA variant scans (doi:10.1126/science.aae0568)
Variants at the floor of the assay were thinned out.

B1: tRNA (parent)
chain: GUUCCGUUGGCGUAAUGGUAACGCGUCUCCCUCCUAAGGAGAAGACUGCGGGUUCGAGUCCCGUACGGAACG

Variants of: B1
Assay: yeast fitness relative to wild type (ratio to wild type); higher = fitter; tRNA-Arg(CCU), competitive growth, 37 C, YPD
Procedure, shortened: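 A pool of Saccharomyces cerevisiae strains, each with a tRNA-Arg(CCU) gene variant at the native genomic locus, was competed in YPD at 37°C for 24 hours across six parallel replicates. The variants had been chemically synthesised at a 3% per-site mutation rate over 69 sites, and gene amplicons before and after competition were read by 100-nucleotide paired-end sequencing. Darwinian fitness relative to wild type rested on changes in genotype frequencies. Genotypes required ≥ 100 starting reads, and estimates < 0.5 were set to 0.5.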

Variant	yeast fitness
U2C C11A U32C	≤ 0.5
U2C A14U C31U C62G	≤ 0.5
U2C A15G U19A A20U A37U A45G U47G C61G	0.676
U2A U32A G67A	≤ 0.5
U2C A65U	1.05
U2C A43U G50A U54G G68C	≤ 0.5
U2A G17C C49U	0.571
U2A G9C	0.716
U2A G44A C46U	0.621
U2C A21G G68A	0.864
U2A U28G A40C G67C	0.639
U2A G48C G52C A57C G58A	≤ 0.5
U2C C11U A65C	0.583
U2C A14G C46U C60A	≤ 0.5
U2A G48C A65C	0.593
U2C A15C C22A C31U C55A	≤ 0.5
U2A G38C C55U	≤ 0.5
U2C A36C G38C C55U C62A	≤ 0.5
U2C A21G C33G U35C U59A A69U	≤ 0.5
U2A G12C C29U C33G	≤ 0.5
U2A U3A U59G	≤ 0.5

Variant	yeast fitness
U2A G41C	0.757
U2C A37G G68C	≤ 0.5
U2A U16G C27G C49G G67U	≤ 0.5
U2A G25A	0.828
U2C C5G U59A	0.613
U2A G12U G23A A36G G39A	0.584
U2C C5G C62U	0.717
U2A U13A C24A C30A	≤ 0.5
U2C A14G G18A U32A G44A	0.527
U2C C4U C34U C55U G68C	≤ 0.5
U2A U28A A37C U64C A65G	≤ 0.5
U2C C5G G9A A15U	0.539
U2C A21C C30A C62U A70U	≤ 0.5
U2C A40C	0.851
U2C A40G C61A	≤ 0.5
U2C A43U U47C	0.749
U2C A45G	0.883
U2C A45C	1.01
U2C A37U G52A	≤ 0.5
U2A G17C C46U	≤ 0.5
U2C A43U	0.989

Variant	yeast fitness
U2A U28A G51C A57C	≤ 0.5
U2C C4G	0.965
U2C C4A	0.877
U2A U3A G39A A42C	≤ 0.5
U2A U7C G17C C29A A45U U59C	0.902
U2C C4A C11U C60A C62U	≤ 0.5
U2A G17C C46U G67C	≤ 0.5
U2C A40G A45C	≤ 0.5
U2C C11G C46A A57U	≤ 0.5
U2C A21U U32A A40C G56C	≤ 0.5
U2A G23A C29G C55U	≤ 0.5
U2A G9C U16G U32G G52A G63C C66U	≤ 0.5
U2C A40C A57C C66U	≤ 0.5
U2C C5G A37G G48A	≤ 0.5
U2C A20U A45G	≤ 0.5
U2C A15C G23A C31G A45U	0.61
U2A U16C G44C G52A	≤ 0.5
U2C A15C G23C C31A	≤ 0.5
U2C A14G C22A C27A C29U A42C	≤ 0.5
U2A U3C G6A C66G	≤ 0.5
U2C C11A C31U C33U A42C	0.527

Variant	yeast fitness
U2C A20G C62U	0.599
U2A G50C A57G	≤ 0.5
U2A G39C	0.75
U2C C11U A21C U26C A57U	≤ 0.5
U2A U3G U32A C60A	≤ 0.5
U2A U3G C11A U16C C22G A57C C62A	0.572
U2A U16A	0.989
U2A U16C	0.88
U2A G10A U26A C66U	≤ 0.5
U2C A37U	0.826
U2C A37C	0.81
U2C A37G	0.67
U2A G25A A40C A65C	≤ 0.5
U2C C11U	1.03
U2A G12C G23C	≤ 0.5
U2A U8C C30G U59A U64A	0.569
U2C C11U A21C U26C C34A A45U C46A G50A U54C C55G	≤ 0.5
U2A G9C G17A	≤ 0.5
U2C A14G	0.863
U2A U28A C55G A70G	≤ 0.5
